Results reported in ChEMBL document CHEMBL3751676, “Combating P-glycoprotein-mediated multidrug resistance with 10-O-phenyl dihydroartemisinin ethers in MCF-7 cells” (Eur J Med Chem, 2016).
Blank lines part the entries; values can stand above or below the molecule they belong to. Calls of active or inactive are those of the source. The rule behind the calls is not given here.

How the values were obtained:
[1] = tested on: NCI/ADR-RES; assay: Effect on p27 expression in human MCF7/ADR cells at 0.1 uM after 48 hrs by western blot analysis; type: functional, cell-based
Procedure, shortened: (§1)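 Lysates from treated cells were immunoblotted. Membranes were blocked in 5% nonfat milk, incubated overnight at 4 C with antibodies to PARP, p27, cyclin D1 or cyclin B1, and detected by enhanced chemiluminescence.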

[2] = target: T1, MDR1 (ABCB1) (Homo sapiens, UniProt P08183); assay: Activity at MDR1 (unknown origin) expressed in MDCK cells assessed as permeability across apical to basolateral after 90 mins by LC-MS/MS analysis; type: ADME, cell-based
T1 sequence (P08183 whole entry): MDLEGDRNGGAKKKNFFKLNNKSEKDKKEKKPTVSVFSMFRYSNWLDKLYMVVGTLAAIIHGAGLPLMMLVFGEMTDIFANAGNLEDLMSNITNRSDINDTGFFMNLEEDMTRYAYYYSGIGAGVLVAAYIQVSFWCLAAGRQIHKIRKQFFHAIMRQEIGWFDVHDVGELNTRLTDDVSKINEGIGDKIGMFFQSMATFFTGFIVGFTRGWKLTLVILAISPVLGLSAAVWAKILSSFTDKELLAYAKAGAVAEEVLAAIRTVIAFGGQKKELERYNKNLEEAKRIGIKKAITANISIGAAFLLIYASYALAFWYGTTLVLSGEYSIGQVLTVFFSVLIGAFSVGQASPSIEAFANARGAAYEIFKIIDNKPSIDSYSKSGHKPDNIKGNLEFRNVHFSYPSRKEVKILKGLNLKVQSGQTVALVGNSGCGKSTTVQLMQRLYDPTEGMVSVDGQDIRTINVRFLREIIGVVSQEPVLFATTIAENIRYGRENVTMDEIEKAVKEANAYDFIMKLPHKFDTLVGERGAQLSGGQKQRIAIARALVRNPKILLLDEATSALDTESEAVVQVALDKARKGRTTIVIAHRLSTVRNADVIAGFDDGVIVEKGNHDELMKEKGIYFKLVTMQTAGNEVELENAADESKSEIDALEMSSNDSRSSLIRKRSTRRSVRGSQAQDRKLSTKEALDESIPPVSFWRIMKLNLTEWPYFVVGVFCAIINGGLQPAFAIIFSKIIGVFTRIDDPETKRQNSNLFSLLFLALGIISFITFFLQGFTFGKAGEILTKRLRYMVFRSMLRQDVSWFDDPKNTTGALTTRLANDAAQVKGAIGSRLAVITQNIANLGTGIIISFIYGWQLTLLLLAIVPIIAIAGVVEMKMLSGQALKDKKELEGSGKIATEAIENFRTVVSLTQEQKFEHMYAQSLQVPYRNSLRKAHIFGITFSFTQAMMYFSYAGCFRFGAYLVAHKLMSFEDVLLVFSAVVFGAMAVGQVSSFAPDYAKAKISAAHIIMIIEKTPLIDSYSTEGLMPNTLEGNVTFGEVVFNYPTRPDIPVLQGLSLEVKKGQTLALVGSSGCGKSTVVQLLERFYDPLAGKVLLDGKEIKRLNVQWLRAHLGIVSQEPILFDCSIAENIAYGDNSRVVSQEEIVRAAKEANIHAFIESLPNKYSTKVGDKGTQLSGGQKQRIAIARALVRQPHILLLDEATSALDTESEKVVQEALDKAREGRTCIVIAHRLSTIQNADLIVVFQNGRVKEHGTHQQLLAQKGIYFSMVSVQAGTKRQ

[3] = tested on: MCF7; assay: Cell cycle arrest in human MCF7 cells assessed as accumulation at G1 phase at 0.5 uM after 24 hrs by propidium iodide staining based flow cytometry (reference value: 62.5 %); type: functional
Procedure, shortened: (§2)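 Cells treated for 24 h or 48 h, then trypsinized, fixed in ice-cold 70% ethanol and stained with propidium iodide for flow cytometry. Percentages of cells in G1 and sub-G1 are compared with untreated cells.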

[4] = tested on: MCF7; assay: Effect on cleaved PARP level in human MCF7 cells at 0.5 uM after 24 and 48 hrs by western blot analysis; type: functional, cell-based; procedure, shortened: as §1
[5] = Cell cycle arrest in human MCF7/ADR cells assessed as accumulation at sub-G1 phase at 0.05 uM after 48 hrs by propidium iodide staining based flow cytometry (reference value: […]); type: functional; settings: NCI/ADR-RES
[6] = Downregulation of cyclin B1 expression in human MCF7/ADR cells at 0.1 uM after 48 hrs by western blot analysis; type: functional, cell-based; settings: NCI/ADR-RES; procedure, shortened: as §1
[7] = Permeability across apical to basolateral side in MDCK cells after 90 mins by LC-MS/MS analysis; type: ADME, cell-based, Canis lupus familiaris; settings: dog
Procedure, shortened: (§3)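 Wild-type MDCK cells on Transwell filters. Transport was run in HBSS pH 7.4 at 37 °C in A-B and B-A directions, and plates were separated after 90 min incubation. Efflux ratio is Papp(B-A)/Papp(A-B). Papp is reported as "<" when receiver concentrations were below the quantitation limit.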

[8] = Downregulation of cyclin D1 expression in human MCF7/ADR cells at 0.1 uM after 48 hrs by western blot analysis; type: functional, cell-based; settings: NCI/ADR-RES; procedure, shortened: as §1
[9] = tested on: MCF7; assay: Cell cycle arrest in human MCF7 cells assessed as accumulation at G1 phase at 0.25 uM after 48 hrs by propidium iodide staining based flow cytometry (reference value: 62.8%); type: functional; procedure, shortened: as §2
[10] = Cell cycle arrest in human MCF7/ADR cells assessed as accumulation at G1 phase at 0.05 uM after 24 hrs by propidium iodide staining based flow cytometry (reference value: 54.6 %); type: functional; settings: NCI/ADR-RES; procedure, shortened: as §2
[11] = tested on: MCF7; assay: Downregulation of cyclin B1 expression in human MCF7 cells at 0.5 uM after 24 and 48 hrs by western blot analysis; type: functional, cell-based; procedure, shortened: as §1
[12] = tested on: NCI/ADR-RES; assay: Effect on cleaved PARP level in human MCF7/ADR cells at 0.1 uM after 24 and 48 hrs by western blot analysis; type: functional, cell-based; procedure, shortened: as §1
[13] = tested on: MCF7; assay: Cell cycle arrest in human MCF7 cells assessed as accumulation at G1 phase at 0.25 uM after 24 hrs by propidium iodide staining based flow cytometry (reference value: 62.5 %); type: functional; procedure, shortened: as §2
[14] = Antiproliferative activity against human MCF7/ADR cells after 96 hrs by MTT assay; type: functional; settings: NCI/ADR-RES
Procedure, shortened: (§4)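 MTT: cells seeded at 1.5-4.0 × 10^4 cells/mL and incubated overnight at 37 C, then exposed to 5-9 concentrations (DMSO stocks diluted in growth medium; final DMSO ≤0.5%) for 96 h. MTT added at 0.5 mg/mL for a further 4 h at 37 C and the formazan dissolved. Inhibition calculated relative to control; GI50 estimated by curve fitting; 3-5 repeats, mean ± SD.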

[15] = tested on: MCF7; assay: Downregulation of cyclin D1 expression in human MCF7 cells at 0.5 uM after 24 and 48 hrs by western blot analysis; type: functional, cell-based; procedure, shortened: as §1
[16] = Cell cycle arrest in human MCF7/ADR cells assessed as accumulation at G1 phase at 0.25 uM after 24 hrs by propidium iodide staining based flow cytometry (reference value: 54.6 %); type: functional; settings: NCI/ADR-RES; procedure, shortened: as §2
[17] = tested on: MCF7; assay: Cell cycle arrest in human MCF7 cells assessed as accumulation at G1 phase after 24 and 48 hrs by propidium iodide staining based flow cytometry; type: functional; procedure, shortened: as §2
[18] = tested on: MCF7; assay: Upregulation of p27 expression in human MCF7 Cells at 0.5 uM after 24 and 48 hrs by western blot analysis; type: functional, cell-based; procedure, shortened: as §1
[19] = Cell cycle arrest in human MCF7/ADR cells assessed as accumulation at sub-G1 phase at 0.25 uM after 48 hrs by propidium iodide staining based flow cytometry (reference value: […]); type: functional; settings: NCI/ADR-RES
[20] = Cell cycle arrest in human MCF7/ADR cells assessed as accumulation at G1 phase at 0.25 uM after 48 hrs by propidium iodide staining based flow cytometry (reference value: 56.9 %); type: functional; settings: NCI/ADR-RES; procedure, shortened: as §2
[21] = target: T1, MDR1 (ABCB1); assay: Activity at MDR1 (unknown origin) expressed in MDCK cells assessed as permeability across basolateral to apical after 90 mins by LC-MS/MS analysis; type: ADME, cell-based
[22] = tested on: NCI/ADR-RES; assay: Selectivity index, ratio of GI50 for human MCF7 cells to GI50 for human MCF7/ADR cells; type: functional
[23] = tested on: MCF7; assay: Cell cycle arrest in human MCF7 cells assessed as accumulation at G1 phase at 0.5 uM after 48 hrs by propidium iodide staining based flow cytometry (reference value: 62.8 %); type: functional; procedure, shortened: as §2
[24] = tested on: MCF7; assay: Antiproliferative activity against human MCF7 cells after 96 hrs by MTT assay; type: functional; settings: MCF7, 96 h; procedure, shortened: as §4
[25] = Permeability across basolateral to apical side in MDCK cells after 90 mins by LC-MS/MS analysis; type: ADME, cell-based, Canis lupus familiaris; settings: dog; procedure, shortened: as §3
[26] = Cell cycle arrest in human MCF7/ADR cells assessed as accumulation at G1 phase at 0.05 uM after 48 hrs by propidium iodide staining based flow cytometry (reference value: 56.9 %); type: functional; settings: NCI/ADR-RES; procedure, shortened: as §2

Compound: C[C@H]1[C@@H](Oc2ccc(/C=C/C(=O)N3CCN(c4cccc(C(F)(F)F)c4)CC3)cc2)O[C@@H]2O[C@@]3(C)CC[C@H]4[C@H](C)CC[C@@H]1[C@@]24OO3
- Activity [1]: inactive
- Papp A→B at 1.5 h [2]: < 1.83 ×10⁻⁶ cm/s
- Activity [3]: 73.8%
- Activity [4]: inactive
- Activity [5]: 2.4%
- inhibition [6]: Active
- Papp A→B at 1.5 h [7]: < 1.82 ×10⁻⁶ cm/s
- inhibition [8]: Active
- Activity [9]: 82.3%
- Activity [10]: 71.5%
- inhibition [11]: Active
- Activity [12]: inactive
- Activity [13]: 70%
- GI50 [14]: 21 nM
- inhibition [15]: Active
- Activity [16]: 70.2%
- Activity [17]: Dose-dependent effect
- Activity [18]: Active
- Activity [19]: 8.7%
- Activity [20]: 62.6%
- Papp B→A at 1.5 h [21]: < 1 ×10⁻⁶ cm/s
- RatioGI50 [22]: 15.24
- Activity [23]: 83.4%
- GI50 [24]: 320 nM
- Papp B→A at 1.5 h [25]: < 0.93 ×10⁻⁶ cm/s
- Activity [26]: 65.2%

Compound: C[C@H]1[C@@H](Oc2ccc(CN3CCN(c4cccc(C(F)(F)F)c4)CC3)cc2)O[C@@H]2O[C@@]3(C)CC[C@H]4[C@H](C)CC[C@@H]1[C@@]24OO3
- GI50 [14]: 33 nM
- RatioGI50 [22]: 6.67
- GI50 [24]: 220 nM

Compound: COc1ccccc1N1CCN(C(=O)Cc2ccc(O[C@H]3O[C@@H]4O[C@@]5(C)CC[C@H]6[C@H](C)CC[C@@H]([C@H]3C)[C@@]46OO5)cc2)CC1
- GI50 [14]: 43 nM
- RatioGI50 [22]: 10.93
- GI50 [24]: 470 nM

Compound: C[C@H]1[C@@H](Oc2ccc(CN3CCN(c4ccc(F)cc4)CC3)cc2)O[C@@H]2O[C@@]3(C)CC[C@H]4[C@H](C)CC[C@@H]1[C@@]24OO3
- Papp A→B at 1.5 h [2]: < 1.34 ×10⁻⁶ cm/s
- Papp A→B at 1.5 h [7]: < 1.33 ×10⁻⁶ cm/s
- GI50 [14]: 25 nM
- Papp B→A at 1.5 h [21]: < 0.85 ×10⁻⁶ cm/s
- RatioGI50 [22]: 21.2
- GI50 [24]: 530 nM
- Papp B→A at 1.5 h [25]: < 0.83 ×10⁻⁶ cm/s

- GI50 [24]: 54 nM
Compound: COc1cccc2c1C(=O)c1c(O)c3c(c(O)c1C2=O)C[C@@](O)(C(=O)CO)C[C@@H]3O[C@H]1C[C@H](N)[C@H](O)[C@H](C)O1.Cl [DOXORUBICIN HYDROCHLORIDE]
- GI50 [14]: 520 nM
- RatioGI50 [22]: 0.1

Compound: C[C@H]1[C@@H](Oc2ccc(CN3CCN(c4ccccc4)CC3)cc2)O[C@@H]2O[C@@]3(C)CC[C@H]4[C@H](C)CC[C@@H]1[C@@]24OO3
- GI50 [14]: 21 nM
- RatioGI50 [22]: 11.43
- GI50 [24]: 240 nM

Compound: C[C@H]1[C@@H](Oc2ccc(CC(=O)N3CCN(c4ccccc4)CC3)cc2)O[C@@H]2O[C@@]3(C)CC[C@H]4[C@H](C)CC[C@@H]1[C@@]24OO3
- GI50 [14]: 90 nM
- RatioGI50 [22]: 4.78
- GI50 [24]: 430 nM

Compound: C[C@H]1[C@@H](Oc2ccc(CC(=O)N3CCN(c4ccc(F)cc4)CC3)cc2)O[C@@H]2O[C@@]3(C)CC[C@H]4[C@H](C)CC[C@@H]1[C@@]24OO3
- GI50 [14]: 44 nM
- RatioGI50 [22]: 7.11
- GI50 [24]: 290 nM

Compound: C[C@H]1[C@@H](Oc2ccc(CN3CCN(c4ccccn4)CC3)cc2)O[C@@H]2O[C@@]3(C)CC[C@H]4[C@H](C)CC[C@@H]1[C@@]24OO3
- GI50 [14]: 55 nM
- RatioGI50 [22]: 3.09
- GI50 [24]: 170 nM

Compound: C[C@H]1[C@@H](Oc2ccc(CC(=O)N3CCN(c4cccc(C(F)(F)F)c4)CC3)cc2)O[C@@H]2O[C@@]3(C)CC[C@H]4[C@H](C)CC[C@@H]1[C@@]24OO3
- GI50 [14]: 41 nM
- RatioGI50 [22]: 6.34
- GI50 [24]: 260 nM
